Results published in ChEMBL document CHEMBL4373710, “DNA Structural Alteration Leading to Antibacterial Properties of 6-Nitroquinoxaline Derivatives” (J Med Chem, 2019).
≈ marks a conversion by molar mass, not a printed value. Calls of active or inactive are those of the source. No cut-off for these calls is given here.

How the values were obtained:
DNA [1] = assay: Inhibition of ethidium bromide binding to Staphylococcus aureus DNA assessed as Stern-Volmer quenching constant by fluorescence assay; format: nucleic-acid assay
Procedure, shortened: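 Fluorescence intercalator displacement: S. aureus genomic DNA 10 µM plus EtBr 5 µM in 10 mM NaP pH 7, 10 mM NaCl, 1% DMSO, at 25 and 37 °C; titrated with 2.5–100 µM compound. Excitation 480 nm, emission 520–700 nm, inner-filter corrected, triplicates; Stern–Volmer analysis, F0/F = 1 + Ksv[Q].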

DNA [2] = assay: Induction of DNA condensation in Staphylococcus aureus assessed as decrease in nucleoid area at 10 uM after 1 hr by DAPI staining-based confocal laser scanning fluorescence microscopic analysis relative to control; format: nucleic-acid assay; design: scale not given: the % may be the effect or the level left
Procedure, shortened: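 S. aureus grown 6 h at 37 °C, washed into PBS and exposed to 10 µM compound or 0.5% DMSO for 1 h at 37 °C with shaking. Fixed in paraformaldehyde for 30 min at 4 °C, then DAPI-stained for 5 min. Nucleoid and cell areas measured from phase contrast/DAPI images; N/C ratio from 35 cells over three independent experiments, mean ± SD.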

[3] = Binding affinity to pCDNA 3.1 (unknown origin) assessed as DNA unwinding effect at 2:1 to 4:1 compound to DNA ratio measured after 16 hrs by EtBr staining agarose gel shift assay
Procedure, shortened: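 pcDNA3.1 plasmid was grown in E. coli DH5α and used at 40 µM in 50 mM NaP, pH 7, with 10 mM NaCl. Mixed with compound at set [compound]:[DNA bp] ratios and held 16 h at 37 °C. Run on 1% agarose at 50 V for about 3 h, then stained with EtBr (1 µg/mL) for 5 min.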

[4] = system: Poly(dG-dC)oligonucleotide; assay: Binding affinity to poly(dG-dC) DNA (unknown origin) assessed as change in B-DNA structure by circular dichroism method; format: nucleic-acid assay
Procedure, shortened: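 Poly(dA-dT)·poly(dA-dT) or poly(dG-dC)·poly(dG-dC) held at 10 µM. Titrated with compound from 20 to 60 µM and followed by circular dichroism for change in the B-DNA band and appearance of induced CD.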

Staphylococcus aureus [5] = assay: Induction of morphological changes in Staphylococcus aureus assessed as changed population at 7.5 uM measured after 2 hrs by flow cytometric analysis (reference value: 5.71%); format: functional
Staphylococcus aureus [6] = assay: Disruption of cell membrane in Staphylococcus aureus assessed as accumulation of propidium iodide negative cells at 3.5 uM by flow cytometric analysis (reference value: 98.2%); format: functional
DNA [7] = assay: Binding affinity to Staphylococcus aureus DNA assessed as induction of structural changes by EtBr staining based agarose gel shift assay; format: nucleic-acid assay
Procedure, shortened: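 S. aureus genomic DNA incubated with compound at stated [compound]:[DNA bp] ratios, 16 h at 37 °C, in NaP buffer pH 7 with 10 mM NaCl. Run on agarose gel, stained with EtBr (1 µg/mL) and classed as supercoiled, structurally altered or condensed.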

Escherichia coli = assay: Antibacterial activity against Escherichia coli MTCC1916 by broth microdilution assay; format: functional
Procedure, shortened: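 Broth microdilution per CLSI; 5×10^5 cfu/mL bacteria in LB broth; compounds from DMSO stocks, final DMSO under 0.6%, with DMSO control. Plates incubated at the strain's recommended growth temperature and time; growth read as OD600.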

HEK293 = assay: Induction of morphological changes in HEK293 cells at 5 uM by propidium iodide staining based assay; format: cell-based; conditions: human, hek293, 5 µM

In the case of `CN(C)CCCNc1nc2cc([N+](=O)[O-])ccc2nc1NCc1ccc(C(F)(F)F)cc1`, the KSV (DNA [1]) is reported as 1 ×10⁴ /M, the Activity (DNA [2]) is reported as 30% and the Activity [3] is reported as “Active”. The Activity [4] was “Dose-dependent effect”, the Activity (Staphylococcus aureus [5]) was 16.4% and the Activity (Staphylococcus aureus [6]) was 91.6%. The Activity (DNA [7]) was “Dose-dependent effect”, the MIC (Escherichia coli) was 3.36 µg/mL (≈ 7.49 µM) and the Activity (HEK293) was “Non-Toxic”.
